# Legend:
# Bifidobacterium longum [1] = assay: Antimicrobial activity against 90 mins oxgall-stressed Bifidobacterium longum ATCC 15708 after 18 hrs; type: functional
# How it was run: (§1)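 Cells pelleted from mid-log MRS culture and resuspended in MRS (initial pH 6.5) with 0.3% (wt/vol) oxgall for 90 min anaerobically at 37°C. They were then regrown in MRS pH 6.5 for 24 h (footnote: 18 h) anaerobically and tested for MIC by the same broth microdilution assay. Median of four repetitions.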
# Bifidobacterium longum [2] = assay: Antimicrobial activity against Bifidobacterium longum P/N 601377; type: functional
# How it was run: (§2)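 Broth microdilution in MRS plus 0.05% L-cysteine-HCl. Mid-log culture adjusted to OD650 0.1, giving about 2.5 × 10^4 to 5.0 × 10^4 CFU/well, then added to twofold serial dilutions of agent. Plates incubated anaerobically at 37°C for 18 h and read at OD650. MIC is the lowest concentration matching the uninoculated blank OD, taken as the median of four repeats.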
# Bifidobacterium bifidum [3] = assay: Antimicrobial activity against Bifidobacterium bifidum ATCC 15696; type: functional; how it was run: as §2
# [4] = tested on: Bifidobacterium pseudolongum; assay: Antimicrobial activity against Bifidobacterium pseudolongum ATCC 25562; type: functional; how it was run: as §2
# [5] = tested on: Bifidobacterium thermophilum; assay: Antimicrobial activity against Bifidobacterium thermophilum ATCC 25866; type: functional; how it was run: as §2
# [6] = Antimicrobial activity against 90 mins oxgall-stressed Bifidobacterium infantis ATCC 15697 after 18 hrs; type: functional, Bifidobacterium longum subsp. infantis; conditions: Bifidobacterium longum; how it was run: as §1
# Bifidobacterium bifidum [7] = assay: Antimicrobial activity against 90 mins hydrogen peroxide-stressed Bifidobacterium bifidum BB12 after 18 hrs; type: functional
# How it was run: (§3)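 Stress applied for 90 min at 37°C under anaerobic conditions, using MRS (initial pH 6.5) containing H2O2 at each strain's own inhibitory concentration. The H2O2 level was set beforehand by microplate tolerance testing. Challenged cells were regrown in MRS for 24 h (footnote: 18 h) before MIC testing by broth microdilution. Median of four repetitions.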
# Bifidobacterium bifidum [8] = assay: Antimicrobial activity against 60 min 1 M HCl-stressed Bifidobacterium bifidum BB12 after 18 hrs; type: functional
# How it was run: (§4)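 Mid-log MRS culture pelleted and resuspended in MRS broth brought to pH 2.0 with 1 M HCl, held anaerobically at 37°C for 60 min, then subcultured in MRS (pH 6.5) for 24 h anaerobically before MIC testing by broth microdilution (as for unstressed cells). Table footnote gives 18 h anaerobic regrowth after the stress. MIC is the median of four repetitions.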
# [9] = Antimicrobial activity against 60 min 1 M HCl-stressed Bifidobacterium infantis ATCC 15697 after 18 hrs; type: functional, Bifidobacterium longum subsp. infantis; conditions: Bifidobacterium longum; how it was run: as §4
# Bifidobacterium bifidum [10] = assay: Antimicrobial activity against 90 mins oxgall-stressed Bifidobacterium bifidum BB12 after 18 hrs; type: functional; how it was run: as §1
# Bifidobacterium longum [11] = assay: Antimicrobial activity against 90 mins hydrogen peroxide-stressed Bifidobacterium longum ATCC 15708 after 18 hrs; type: functional; how it was run: as §3
# [12] = tested on: Bifidobacterium pseudolongum; assay: Antimicrobial activity against 90 mins oxgall-stressed Bifidobacterium pseudolongum ATCC 25562 after 18 hrs; type: functional; how it was run: as §1
# Bifidobacterium breve [13] = assay: Antimicrobial activity against Bifidobacterium breve ATCC 15700; type: functional; how it was run: as §2
# Bifidobacterium longum [14] = assay: Antimicrobial activity against Bifidobacterium longum ATCC 15707; type: functional; how it was run: as §2
# Bifidobacterium breve [15] = assay: Antimicrobial activity against 90 mins oxgall-stressed Bifidobacterium breve ATCC 15700 after 18 hrs; type: functional; how it was run: as §1
# Bifidobacterium breve [16] = assay: Antimicrobial activity against Bifidobacterium breve R0070; type: functional; how it was run: as §2
# [17] = tested on: Bifidobacterium pseudolongum; assay: Antimicrobial activity against 60 min 1 M HCl-stressed Bifidobacterium pseudolongum ATCC 25562 after 18 hrs; type: functional; how it was run: as §4
# Bifidobacterium breve [18] = assay: Antimicrobial activity against 60 min 1 M HCl-stressed Bifidobacterium breve R0070 after 18 hrs; type: functional; how it was run: as §4
# Bifidobacterium breve [19] = assay: Antimicrobial activity against 90 mins oxgall-stressed Bifidobacterium breve R0070 after 18 hrs; type: functional; how it was run: as §1
# [20] = Antimicrobial activity against Bifidobacterium infantis ATCC 15697; type: functional, Bifidobacterium longum subsp. infantis; conditions: Bifidobacterium longum; how it was run: as §2
# Bifidobacterium animalis [21] = assay: Antimicrobial activity against 90 mins oxgall-stressed Bifidobacterium animalis ATCC 27536 after 18 hrs; type: functional; how it was run: as §1
# Bifidobacterium bifidum [22] = assay: Antimicrobial activity against Bifidobacterium bifidum R0071; type: functional; how it was run: as §2
# Bifidobacterium bifidum [23] = assay: Antimicrobial activity against 90 mins oxgall-stressed Bifidobacterium bifidum R0071 after 18 hrs; type: functional; how it was run: as §1
# Bifidobacterium bifidum [24] = assay: Antimicrobial activity against Bifidobacterium bifidum BB12; type: functional; how it was run: as §2
# Bifidobacterium animalis [25] = assay: Antimicrobial activity against Bifidobacterium animalis ATCC 27536; type: functional; how it was run: as §2
# Bifidobacterium bifidum [26] = assay: Antimicrobial activity against 90 mins hydrogen peroxide-stressed Bifidobacterium bifidum R0071 after 18 hrs; type: functional; how it was run: as §3
# Bifidobacterium longum [27] = assay: Antimicrobial activity against 90 mins hydrogen peroxide-stressed Bifidobacterium longum ATCC 15707 after 18 hrs; type: functional; how it was run: as §3
# Bifidobacterium longum [28] = assay: Antimicrobial activity against 60 min 1 M HCl-stressed Bifidobacterium longum R0175 after 18 hrs; type: functional; how it was run: as §4
# Bifidobacterium longum [29] = assay: Antimicrobial activity against 90 mins oxgall-stressed Bifidobacterium longum R0175 after 18 hrs; type: functional; how it was run: as §1
# Bifidobacterium breve [30] = assay: Antimicrobial activity against 90 mins hydrogen peroxide-stressed Bifidobacterium breve R0070 after 18 hrs; type: functional; how it was run: as §3
# Bifidobacterium longum [31] = assay: Antimicrobial activity against 90 mins oxgall-stressed Bifidobacterium longum P/N 601377 after 18 hrs; type: functional; how it was run: as §1
# Bifidobacterium breve [32] = assay: Antimicrobial activity against 60 min 1 M HCl-stressed Bifidobacterium breve ATCC 15700 after 18 hrs; type: functional; how it was run: as §4
# Bifidobacterium bifidum [33] = assay: Antimicrobial activity against 90 mins oxgall-stressed Bifidobacterium bifidum ATCC 15696 after 18 hrs; type: functional; how it was run: as §1
# Bifidobacterium bifidum [34] = assay: Antimicrobial activity against 60 min 1 M HCl-stressed Bifidobacterium bifidum R0071 after 18 hrs; type: functional; how it was run: as §4
# [35] = tested on: Bifidobacterium thermophilum; assay: Antimicrobial activity against 90 mins hydrogen peroxide-stressed Bifidobacterium thermophilum ATCC 25866 after 18 hrs; type: functional; how it was run: as §3
# [36] = tested on: Bifidobacterium thermophilum; assay: Antimicrobial activity against 60 min 1 M HCl-stressed Bifidobacterium thermophilum ATCC 25866 after 18 hrs; type: functional; how it was run: as §4
# [37] = tested on: Bifidobacterium thermophilum; assay: Antimicrobial activity against 90 mins oxgall-stressed Bifidobacterium thermophilum ATCC 25866 after 18 hrs; type: functional; how it was run: as §1
# Bifidobacterium breve [38] = assay: Antimicrobial activity against 90 mins hydrogen peroxide-stressed Bifidobacterium breve ATCC 15700 after 18 hrs; type: functional; how it was run: as §3
# Bifidobacterium longum [39] = assay: Antimicrobial activity against 90 mins hydrogen peroxide-stressed Bifidobacterium longum R0175 after 18 hrs; type: functional; how it was run: as §3
# Bifidobacterium animalis [40] = assay: Antimicrobial activity against 60 min 1 M HCl-stressed Bifidobacterium animalis ATCC 27536 after 18 hrs; type: functional; how it was run: as §4
# Bifidobacterium longum [41] = assay: Antimicrobial activity against 90 mins hydrogen peroxide-stressed Bifidobacterium longum P/N 601377 after 18 hrs; type: functional; how it was run: as §3
# Bifidobacterium longum [42] = assay: Antimicrobial activity against Bifidobacterium longum R0175; type: functional; how it was run: as §2
# Bifidobacterium longum [43] = assay: Antimicrobial activity against 60 min 1 M HCl-stressed Bifidobacterium longum ATCC 15707 after 18 hrs; type: functional; how it was run: as §4
# Bifidobacterium animalis [44] = assay: Antimicrobial activity against 90 mins hydrogen peroxide-stressed Bifidobacterium animalis ATCC 27536 after 18 hrs; type: functional; how it was run: as §3
# Bifidobacterium longum [45] = assay: Antimicrobial activity against 60 min 1 M HCl-stressed Bifidobacterium longum P/N 601377 after 18 hrs; type: functional; how it was run: as §4
# Bifidobacterium longum [46] = assay: Antimicrobial activity against Bifidobacterium longum ATCC 15708; type: functional; how it was run: as §2
# Bifidobacterium longum [47] = assay: Antimicrobial activity against 90 mins oxgall-stressed Bifidobacterium longum ATCC 15707 after 18 hrs; type: functional; how it was run: as §1
smiles,measurement,setting,value
NC[C@@H]1O[C@H](O[C@H]2[C@@H](O)[C@H](O[C@@H]3[C@@H](O)[C@H](N)C[C@H](N)[C@H]3O[C@H]3O[C@H](CO)[C@@H](O)[C@H](O)[C@H]3N)O[C@@H]2CO)[C@H](N)[C@@H](O)[C@@H]1O [PAROMOMYCIN],MIC,Bifidobacterium longum [1],500 µg/mL
same,MIC,Bifidobacterium longum [2],250 µg/mL
same,MIC,Bifidobacterium bifidum [3],250 µg/mL
same,MIC,[4],250 µg/mL
same,MIC,[5],250 µg/mL
same,MIC,[6],500 µg/mL
same,MIC,Bifidobacterium bifidum [7],500 µg/mL
same,MIC,Bifidobacterium bifidum [8],125 µg/mL
same,MIC,[9],250 µg/mL
same,MIC,Bifidobacterium bifidum [10],250 µg/mL
same,MIC,Bifidobacterium longum [11],250 µg/mL
same,MIC,[12],500 µg/mL
same,MIC,Bifidobacterium breve [13],250 µg/mL
same,MIC,Bifidobacterium longum [14],250 µg/mL
same,MIC,Bifidobacterium breve [15],250 µg/mL
same,MIC,Bifidobacterium breve [16],250 µg/mL
same,MIC,[17],250 µg/mL
same,MIC,Bifidobacterium breve [18],250 µg/mL
same,MIC,Bifidobacterium breve [19],125 µg/mL
same,MIC,[20],250 µg/mL
same,MIC,Bifidobacterium animalis [21],125 µg/mL
same,MIC,Bifidobacterium bifidum [22],250 µg/mL
same,MIC,Bifidobacterium bifidum [23],125 µg/mL
same,MIC,Bifidobacterium bifidum [24],250 µg/mL
same,MIC,Bifidobacterium animalis [25],250 µg/mL
same,MIC,Bifidobacterium bifidum [26],125 µg/mL
same,MIC,Bifidobacterium longum [27],500 µg/mL
same,MIC,Bifidobacterium longum [28],250 µg/mL
same,MIC,Bifidobacterium longum [29],125 µg/mL
same,MIC,Bifidobacterium breve [30],250 µg/mL
same,MIC,Bifidobacterium longum [31],62.5 µg/mL
same,MIC,Bifidobacterium breve [32],125 µg/mL
same,MIC,Bifidobacterium bifidum [33],500 µg/mL
same,MIC,Bifidobacterium bifidum [34],250 µg/mL
same,MIC,[35],500 µg/mL
same,MIC,[36],500 µg/mL
same,MIC,[37],250 µg/mL
same,MIC,Bifidobacterium breve [38],500 µg/mL
same,MIC,Bifidobacterium longum [39],250 µg/mL
same,MIC,Bifidobacterium animalis [40],500 µg/mL
same,MIC,Bifidobacterium longum [41],125 µg/mL
same,MIC,Bifidobacterium longum [42],250 µg/mL
same,MIC,Bifidobacterium longum [43],500 µg/mL
same,MIC,Bifidobacterium animalis [44],500 µg/mL
same,MIC,Bifidobacterium longum [45],250 µg/mL
same,MIC,Bifidobacterium longum [46],250 µg/mL
same,MIC,Bifidobacterium longum [47],125 µg/mL
